Converted amounts (≈) assume the structure as drawn.
Experiments:
Assay type in all cases: functional
Escherichia coli = assay: In vitro antimicrobial activity against Escherichia coli ATCC 39188 was determined
Outline: (§1)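 MIC by agar dilution: organisms applied onto antibiotic-containing agar plates with a Steers-type replicator. MIC taken as the lowest concentration preventing visible growth, averaged from duplicate determinations (± standard error).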

Pseudomonas aeruginosa [1] = assay: In vitro antimicrobial activity against Pseudomonas aeruginosa 18S-H was determined; outline: as §1
Klebsiella pneumoniae = assay: In vitro antimicrobial activity against Klebsiella pneumoniae NCTC 418 was determined; outline: as §1
[2] = In vitro antimicrobial activity against Xanthomonas maltophilia GN 12873 was determined; conditions: Stenotrophomonas maltophilia; outline: as §1
[3] = In vitro antimicrobial activity against Xanthomonas maltophilia GN 12873 in combination (1:1 w/w) with imipenem; conditions: Stenotrophomonas maltophilia; outline: as §1
[4] = tested on: Stenotrophomonas maltophilia; assay: Minimum protective concentration against beta-lactamase of Xanthomonas maltophilia GN 12873 (CXase-I)
Outline: (§2)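 Minimum protective concentration taken as the lowest β-lactam concentration protecting a chromogenic indicator from β-lactamase hydrolysis within 1.0 h under standard conditions. Hydrolysis was read as a distinct red color. Compound stability without enzyme was checked at 37 °C in phosphate buffer, pH 6.5.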

[5] = tested on: Stenotrophomonas maltophilia; assay: Minimum protective concentration against beta-lactamase of Xanthomonas maltophilia GN 12873 (CXase-II); outline: as §2
Staphylococcus aureus [6] = assay: In vitro antimicrobial activity against Staphylococcus aureus FDA 209P was determined; outline: as §1
Pseudomonas aeruginosa [7] = assay: Minimum protective concentration against beta-lactamase of Pseudomonas aeruginosa 18S-H; outline: as §2
Staphylococcus aureus [8] = assay: Minimum protective concentration against beta-lactamase of Staphylococcus aureus 95; outline: as §2
Pseudomonas aeruginosa [9] = assay: In vitro antimicrobial activity against Pseudomonas aeruginosa 1101-75 was determined; outline: as §1
Staphylococcus aureus [10] = assay: In vitro antimicrobial activity against Staphylococcus aureus 95 (methicillin-resistant strain) was determined
Outline: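 Agar dilution MIC: organisms were deposited onto medicated agar plates with a Steers-type replicator. MIC was read as the lowest antibiotic concentration preventing visible growth. Values are averages of duplicate determinations with standard error.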

SMILES	MIC (Escherichia coli) [µg/mL]	MIC (Pseudomonas aeruginosa [1]) [µg/mL]	MIC (Klebsiella pneumoniae) [µg/mL]	MIC [2] [µg/mL]	MIC [3] [µg/mL]	MPC [4] [µg/mL]	MPC [5] [µg/mL]	MIC (Staphylococcus aureus [6]) [µg/mL]	MPC (Pseudomonas aeruginosa [7]) [µg/mL]	MPC (Staphylococcus aureus [8]) [µg/mL]	MIC (Pseudomonas aeruginosa [9]) [µg/mL]	MIC (Staphylococcus aureus [10]) [µg/mL]
O=C(Cc1ccccc1)N[C@@H]1C(=O)N2C(C(=O)O)=CC[C@H]12 (racemic)	0.98 (≈ 3.42 µM)	31.6 (≈ 110 µM)	1.92 (≈ 6.71 µM)	10.3 (≈ 35.9 µM)	2.15	30	33.6	0.12 (≈ 0.419 µM)	4.21	3.45	8.91 (≈ 31.1 µM)	30.7 (≈ 107 µM)
COC(=O)CC1=C(C(=O)O)N2C(=O)[C@@H](NC(=O)Cc3ccccc3)[C@H]2C1 (racemic)	0.67 (≈ 1.87 µM)	21.3 (≈ 59.4 µM)	0.77 (≈ 2.15 µM)	5.97 (≈ 16.7 µM)	0.98	30.4	35	0.04 (≈ 0.112 µM)	8.74	6.87	1.8 (≈ 5.02 µM)	18.5 (≈ 51.7 µM)
O=C(Cc1ccccc1)N[C@@H]1C(=O)N2C(C(=O)O)=C(CCO)C[C@H]12 (racemic)	0.75 (≈ 2.27 µM)	22.6 (≈ 68.5 µM)	0.88 (≈ 2.66 µM)	6.73 (≈ 20.4 µM)	0.77	36.7	42.1	0.07 (≈ 0.212 µM)	6.98	7.18	3.51 (≈ 10.6 µM)	19.2 (≈ 58.2 µM)
CC(=O)OCCC1=C(C(=O)O)N2C(=O)[C@@H](NC(=O)Cc3ccccc3)[C@H]2C1 (racemic)	0.69 (≈ 1.85 µM)	17.2 (≈ 46.2 µM)	1.08 (≈ 2.9 µM)	4.12 (≈ 11.1 µM)	0.39	27.5	47.8	0.05 (≈ 0.134 µM)	5.87	6.12	2.87 (≈ 7.71 µM)	14.9 (≈ 40.1 µM)
O=C(Cc1ccccc1)N[C@@H]1C(=O)N2C(C(=O)O)=C(C(=O)O)C[C@H]12 (racemic)	0.48 (≈ 1.45 µM)	28.2 (≈ 85.3 µM)	0.56 (≈ 1.7 µM)	9.61 (≈ 29.1 µM)	1.58	25.5	29.4	0.03 (≈ 0.0908 µM)	2.38	2.2	5.63 (≈ 17 µM)	13.9 (≈ 42 µM)
COC(=O)C1=C(C(=O)O)N2C(=O)[C@@H](NC(=O)Cc3ccccc3)[C@H]2C1 (racemic)	0.2 (≈ 0.581 µM)	12.1 (≈ 35.1 µM)	0.15 (≈ 0.436 µM)	12.1 (≈ 35.2 µM)	2.01	14.6	16.7	0.01 (≈ 0.029 µM)	1.02	0.98	0.89 (≈ 2.58 µM)	8.3 (≈ 24.1 µM)
C[C@@H](O)[C@H]1C(=O)N2C(C(=O)O)=C(SCCNC=N)C[C@H]12.O [IMIPENEM]	0.35	35.6	0.4	> 128		46.8	0.87	0.02	35.61	30.12	4.71	15.7
CC1(C)S[C@@H]2[C@H](NC(=O)Cc3ccccc3)C(=O)N2[C@H]1C(=O)O [PENICILLIN G]	2.87 (≈ 8.58 µM)	> 128	> 128	> 128		23.6	28.8	0.51 (≈ 1.53 µM)	1.03	1.85	> 128	> 128

From ChEMBL document CHEMBL1133014, “Design, synthesis, and SAR of novel carbapenem antibiotics with high stability to Xanthomonas maltophilia oxyiminocephalosporinase type II” (2000)
